Screens as filed in PubChem BioAssay.
CHOP inhibitor: blocks CHOP induction under ER stress; CHO-K1 CHOP-promoter luciferase, tunicamycin-induced, 15-18 h; inhibition, % at 10 µM; hit rate 3.8% among 220,000;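 active means compounds that reduced the stress-induced luciferase reporter signal by more than about 70% of percent inhibition, limit read from the data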
UPR CHOP act: activators of apoptotic arm of unfolded protein response (CHOP) | CHO-CHOP luciferase reporter, UPR activation, luminescence; percent of tunicamycin response over DMSO baseline | activation, % at 10 µM | hit rate 0.34% among 330,000 | AID 449763;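 active means at 10 µM dose, activation of 40% or more, normalized to positive control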
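Evaluation: % reporter activation, DMSO baseline versus tunicamycin full activation; System: CHO-CHOP luciferase reporter cell line; Input: 500 cells/well; Incubation: 6 h compound treatment, 37 °C; Measured by: Steady-Glo luciferase luminescence; Dosing: one dose, 10 µM in 0.5% DMSO; Buffer or medium: F12 medium, 10% FBS; Benchmarks: positive tunicamycin 10 µg/mL, negative DMSO alone.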
p97 ATPase inh: inhibitors of human p97 ATPase; hit rate 0.42% among 220,000; inhibition, % at 8 µM; recombinant p97 ATPase, Kinase-Glo ATP luminescence, 3 h; AID 1481; P55072; in the data active means inhibition above about 15%
NS3 helicase inh: blocks Hepatitis C virus NS3 helicase unwinding; NS3 helicase DNA unwinding, Cy5 molecular beacon fluorescence; AID 1800; inhibition, % at 10.9 µM; hit rate 0.56% among 290,000;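 active means inhibition above the mean of all tested compounds plus 3 SD, set per campaign, cut at about 35% in these data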
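Control set: DMSO versus 110 µM thioflavine S; Material: NS3 helicase fragment of HCV; Measured by: Cy5 fluorescence at 0 and 60 min, beacon hairpin quenching; Read-out basis: percent inhibition from t60/t0 fluorescence ratio; Times: reaction time 60 min, 25 °C; Repeats: single replicate; Compound dosing: single dose, 10.9 µM nominal final, DMSO 0.8% final.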
XBP1 UPR activ: adaptive UPR (XBP1) activation; CHO-XBP1 luciferase reporter, IRE1-XBP1 UPR activation, luminescence; percent of tunicamycin response, DMSO as zero; activation, % at 20 µM; hit rate 0.33% among 330,000;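 active means versus positive control, 20 µM dose yields 30% or more activation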
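Material: CHO-XBP1 cells stably carrying IRE1-XBP1-driven luciferase reporter / Amount: 1000 cells per well / Compound: 20 µM, 1% DMSO / Times: 6 h treatment, 37 °C / Detection: luciferase luminescence / Measure: % activation of reporter signal versus tunicamycin and DMSO controls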
PfM18AAP inh-1: blocks P. falciparum M18 aspartyl aminopeptidase; recombinant PfM18AAP, H-Glu-NHMec fluorogenic cleavage; inhibition, % at 7.35 µM; hit rate 1.2% among 290,000;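 active means inhibition above the campaign mean inhibition over all tested compounds plus 3 SD, cut at about 28% in these data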
PfM18AAP inh-2: confirmation of Plasmodium falciparum M18 aspartyl aminopeptidase inhibitors; shares compounds with PfM18AAP inh-1; inhibition, % at 7.35 µM; AID 2170; hit rate 28% among 2,400; recombinant PfM18AAP, H-Glu-NHMec fluorogenic cleavage;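 active means mean inhibition over replicate wells above the hit cutoff set for the earlier primary screen, cut at about 29% in these data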
CTSL1 confirm: Cathepsin L (human) inhibition, confirmation; 2,400 tested, under 10 active; shares compounds with PfM18AAP inh-1; inhibition, % at 5.96 µM; purified cathepsin L1, Z-Leu-Arg-MCA fluorescence;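 active means average inhibition across replicates above the hit cutoff set in the earlier primary screen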
Target sequence (P07711 whole entry, looked up): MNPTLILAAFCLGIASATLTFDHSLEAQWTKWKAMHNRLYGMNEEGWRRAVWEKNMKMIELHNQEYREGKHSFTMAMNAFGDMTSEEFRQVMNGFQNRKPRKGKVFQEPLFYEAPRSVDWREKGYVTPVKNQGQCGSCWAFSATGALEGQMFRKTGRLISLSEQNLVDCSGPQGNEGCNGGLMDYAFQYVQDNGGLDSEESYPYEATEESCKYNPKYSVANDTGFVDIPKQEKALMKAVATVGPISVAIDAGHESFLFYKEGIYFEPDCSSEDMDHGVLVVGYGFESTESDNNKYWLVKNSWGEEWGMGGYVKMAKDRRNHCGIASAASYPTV
Large screens that a line does not name were inactive (follow-up assays come after a bar, where shown). The list is not random: actives were taken first. Their share in the collection is about 4.5%.

COc1ccccc1NS(=O)(=O)c1cc(NC(=O)c2cccs2)ccc1N1CCCC1	PfM18AAP inh-1 36 | PfM18AAP inh-2 inactive | CTSL1 confirm inactive
COC(=O)C1=C(C)C(c2ccc(OC)cc2OC)NC(=O)N1 (centres undefined)	none
COc1ccc(-c2cc(C(F)(F)F)n3nc(C(=O)Nc4c(C)n(C)n(-c5ccccc5)c4=O)c(Cl)c3n2)cc1	none
COC(=O)c1sc2nc(C)cc(C)c2c1N	none
COc1ccccc1NS(=O)(=O)c1cc(NC(=O)c2sccc2C)ccc1N1CCCC1	PfM18AAP inh-1 56 | PfM18AAP inh-2 inactive | CTSL1 confirm inactive
O=C(NCc1ccc(F)cc1)c1ccc2c(c1)S(=O)(=O)c1ccccc1C2=O	none (no result: CHOP inhibitor, p97 ATPase inh, NS3 helicase inh, PfM18AAP inh-1)
COc1cccc(OC)c1OCC(=O)Nc1ccc(S(=O)(=O)N2CCCC2)cc1	none (no result: CHOP inhibitor, p97 ATPase inh, NS3 helicase inh, PfM18AAP inh-1)
Cc1ccc(N2C(=O)/C(=C\c3ccco3)SC2=S)cc1	none
COc1cc(C2C3=C(CC(C)(C)CC3=O)N(C)C3=C2C(=O)CC(C)(C)C3)ccc1O	PfM18AAP inh-1 34 (no result: CHOP inhibitor, p97 ATPase inh) | PfM18AAP inh-2 inactive | CTSL1 confirm inactive
O=c1c2ccccc2cnn1Cc1n[nH]c(=S)n1-c1ccc(Cl)cc1	PfM18AAP inh-1 35 | PfM18AAP inh-2 inactive | CTSL1 confirm inactive
N#Cc1c2n(c(=S)n(-c3ccccc3[N+](=O)[O-])c1=O)CCCCC2	PfM18AAP inh-1 35 | PfM18AAP inh-2 inactive | CTSL1 confirm inactive
CCOC(=O)Cc1csc(NC(=O)CSc2nnc(-c3ccc(C)cc3)o2)n1	CHOP inhibitor 78, PfM18AAP inh-1 32 | PfM18AAP inh-2 inactive | CTSL1 confirm inactive
O=[N+]([O-])c1ccc(N/N=C/c2c[nH]c3ccccc23)cc1	PfM18AAP inh-1 37 | PfM18AAP inh-2 inactive | CTSL1 confirm inactive
COc1ccc(C2(C)NC(=O)NC2=O)cc1OC (centres undefined)	none (no result: CHOP inhibitor, p97 ATPase inh)
Cc1ccc(-c2nnc(N3CCN(C(=O)CSc4ncn[nH]4)CC3)c3ccccc23)cc1	PfM18AAP inh-1 42 | PfM18AAP inh-2 inactive | CTSL1 confirm inactive
CC(C)Cc1nnc(NC(=O)CSc2ncn[nH]2)s1	PfM18AAP inh-1 38 | PfM18AAP inh-2 40 | CTSL1 confirm inactive
COC(=O)Cn1c(=NC(=O)c2cc(-c3cccs3)nc3ccccc23)sc2cc(S(N)(=O)=O)ccc21	none
O=[N+]([O-])c1ccc(N/N=C/c2ccc[nH]2)cc1	PfM18AAP inh-1 35 (no result: UPR CHOP act, XBP1 UPR activ) | PfM18AAP inh-2 inactive | CTSL1 confirm inactive
CC(C)C(NC(=O)/C(=C/c1ccco1)NC(=O)c1ccc(Br)o1)C(=O)O (centres undefined)	none (no result: CHOP inhibitor, p97 ATPase inh)
COc1ccccc1N1CCN(Cc2cc3c(cc2[N+](=O)[O-])OCO3)CC1	PfM18AAP inh-1 32 (no result: CHOP inhibitor, p97 ATPase inh) | PfM18AAP inh-2 inactive | CTSL1 confirm inactive
O=C(CSc1ncn[nH]1)c1ccc(OC(F)F)cc1	PfM18AAP inh-1 39 | PfM18AAP inh-2 inactive | CTSL1 confirm inactive
COc1ccc(-c2cc(-c3ccccc3)nc(NN)n2)cc1OC	PfM18AAP inh-1 34 (no result: CHOP inhibitor, p97 ATPase inh) | PfM18AAP inh-2 inactive | CTSL1 confirm inactive
CCOc1ccc(NC(=O)Cn2cncc2-c2ccc([N+](=O)[O-])cc2)cc1	none (no result: UPR CHOP act, XBP1 UPR activ)
CCCn1cnc2scc(-c3ccc(C)cc3)c2c1=O	none
Cc1ccc2nc(Cl)c(C3CC(c4cccs4)=NN3S(C)(=O)=O)cc2c1 (centres undefined)	none
O=C(O)c1c[nH]c(=S)n1-c1ccc(F)cc1	PfM18AAP inh-1 51 | PfM18AAP inh-2 39 | CTSL1 confirm inactive
[O-][n+]1cccc2c(Br)cc(Br)c(O)c21	none
O=C(CN1CCN(c2ccc(O)cc2)CC1)Nc1ccc2c(c1)OCCO2	PfM18AAP inh-1 38 | PfM18AAP inh-2 inactive | CTSL1 confirm inactive
Cc1ccc(C(C)C)c(OCC(=O)NN=C2CCCC(=O)C2)c1	none (no result: CHOP inhibitor, p97 ATPase inh, NS3 helicase inh, PfM18AAP inh-1)
O=[N+]([O-])c1ccc(N/N=C/c2cccc(O)c2O)cc1	PfM18AAP inh-1 36 (no result: CHOP inhibitor, p97 ATPase inh) | PfM18AAP inh-2 inactive | CTSL1 confirm inactive
